Results as given in ChEMBL document CHEMBL5104120, “Morpholine substituted quinazoline derivatives as anticancer agents against MCF-7, A549 and SHSY-5Y cancer cell lines and mechanistic studies” (RSC Med Chem, 2022).

How the values were obtained:
SH-SY5Y [1] = experiment: Antiproliferative activity against human SH-SY5Y cells assessed as inhibition of cell growth incubated for 48 hrs by MTT assay; type: functional, cell-based
Method in brief: (§1)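 Cell lines from NCCS; ~8000 cells/well grown 24 h at 37 °C, 5% CO2, serum-starved 8 h to synchronize, then complete medium restored. Compounds applied at 1, 5, 10 and 25 μM in triplicate for 48 h. MTT added after medium removal, 4 h in dark; formazan dissolved in DMSO, absorbance at 590 nm read as % viability (mean ± S.D.); IC50 in μM.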

A549 = experiment: Antiproliferative activity against human A549 cells assessed as inhibition of cell growth incubated for 48 hrs by MTT assay; type: functional, cell-based; conditions: A549, 48 h; method in brief: as §1
MCF7 [2] = experiment: Antiproliferative activity against human MCF7 cells assessed as inhibition of cell growth incubated for 48 hrs by MTT assay; type: functional, cell-based; conditions: MCF7, 48 h; method in brief: as §1
HT-29 = experiment: Antiproliferative activity against human HT-29 cells assessed as inhibition of cell growth incubated for 72 hrs by SRB assay; type: functional, cell-based; conditions: HT-29, 72 h
MCF7 [3] = experiment: Antiproliferative activity against human MCF7 cells assessed as inhibition of cell growth incubated for 72 hrs by SRB assay; type: functional, cell-based; conditions: MCF7, 72 h
[4] = Cytotoxicity against human HEK293 cells assessed as inhibition of cell growth incubated for 48 hrs by MTT assay; type: toxicity, cell-based
SH-SY5Y [5] = experiment: Cell cycle arrest in human SH-SY5Y cells assessed as cells in S phase at 10 uM incubated for 48 hrs by PI staining based flow cytometry analysis (reference value: 16.2 %); type: functional
SH-SY5Y [6] = experiment: Induction of apoptosis in human SH-SY5Y cells assessed as late apoptotic cells at 10 uM incubated for 48 hrs by AnnexinV staining based cytofluorimetric analysis (reference value: 0.24 %); type: functional
Method in brief: (§2)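 SHSY5Y cells grown in 6-well plates and exposed to compounds at 10 μM for 48 h. Cells plus medium centrifuged at 1200 rpm for 5 min, washed in 1× PBS, then incubated with Annexin V/dead cell reagent 30 min at room temperature in dark. Annexin V […] populations quantified on a Muse cytofluorimetric analyzer.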

SH-SY5Y [7] = experiment: Induction of apoptosis in human SH-SY5Y cells assessed as early apoptotic cells at 10 uM incubated for 48 hrs by AnnexinV staining based cytofluorimetric analysis (reference value: 1.16 %); type: functional; method in brief: as §2
SH-SY5Y [8] = experiment: Cell cycle arrest in human SH-SY5Y cells assessed as cells in G0/G1 phase at 10 uM incubated for 48 hrs by PI staining based flow cytometry analysis (reference value: 53.2 %); type: functional
SH-SY5Y [9] = experiment: Induction of apoptosis in human SH-SY5Y cells assessed as necrotic cells at 10 uM incubated for 48 hrs by AnnexinV staining based cytofluorimetric analysis (reference value: 0 %); type: functional; method in brief: as §2
SH-SY5Y [10] = experiment: Cell cycle arrest in human SH-SY5Y cells assessed as cells in G2 phase at 10 uM incubated for 48 hrs by PI staining based flow cytometry analysis (reference value: 31.1 %); type: functional
SH-SY5Y [11] = experiment: Induction of apoptosis in human SH-SY5Y cells assessed as viable cells at 10 uM incubated for 48 hrs by AnnexinV staining based cytofluorimetric analysis (reference value: 98.6 %); type: functional; conditions: read-out: Activity; method in brief: as §2
L1210 = experiment: Antiproliferative activity against mouse L1210 cells assessed as inhibition of cell growth incubated for 72 hrs by tryphan blue staining; type: functional, cell-based; conditions: L1210, 72 h
HeLa = experiment: Antiproliferative activity against human HeLa cells assessed as inhibition of cell growth incubated for 72 hrs by tryphan blue staining; type: functional, cell-based
B16 = experiment: Antiproliferative activity against mouse B16 cells assessed as inhibition of cell growth incubated for 72 hrs by tryphan blue staining; type: functional, cell-based; conditions: B16, 72 h
NIH3T3 = experiment: Antiproliferative activity against mouse NIH3T3 cells assessed as inhibition of cell growth incubated for 72 hrs by tryphan blue staining; type: functional, cell-based; conditions: NIH3T3, 72 h

SMILES | IC50 (SH-SY5Y [1]) [µM] | IC50 (A549) [µM] | IC50 (MCF7 [2]) [µM] | IC50 at 48 h [4] [µM] | further results
c1ccc(-c2nc(N3CCOCC3)c3ccccc3n2)cc1 | > 25 | 9.47 | > 25 |  | 
O=C1Nc2ccc(F)cc2/C1=N/Nc1nc(-c2ccccc2)nc2ccccc12 |  |  |  |  | IC50 (HT-29): 14.3 µM; IC50 (MCF7 [3]): 7.4 µM
CSc1ccc(-c2nc(N3CCOCC3)c3ccccc3n2)cc1 | 24.3 | 17.7 | 10.1 |  | 
O=[N+]([O-])c1ccc(-c2nnc3c4cc(Cl)ccc4nc(N4CCOCC4)n23)s1 |  |  |  |  | IC50 (L1210): 580 nM; IC50 (HeLa): 6.43 µM; IC50 (B16): 240 nM; IC50 (NIH3T3): 2740 nM
COc1ccc(-c2nc(N3CCOCC3)c3ccccc3n2)cc1 | > 25 | 20.8 | 5.01 | > 25 | 
N#Cc1ccc(-c2nc(N3CCOCC3)c3ccccc3n2)cc1 | > 25 | 11.1 | > 25 |  | 
Fc1ccccc1-c1nc(N2CCOCC2)c2ccccc2n1 | > 25 | 10.8 | > 25 |  | 
Fc1cccc(Cl)c1-c1nc(N2CCOCC2)c2ccccc2n1 | 22 | 17.8 | > 25 |  | 
COc1cc2c(c(OC)c1OC)-c1ccc(OC)c(=O)cc1[C@@H](NC(C)=O)CC2 [COLCHICINE] | 7.89 | 5.13 | 5.19 | > 25 | 

Further molecules by falling IC50 (SH-SY5Y [1]), results first:

IC50 (SH-SY5Y [1]) [µM] | IC50 (A549) [µM] | IC50 (MCF7 [2]) [µM] | SMILES | IC50 at 48 h [4] [µM] | further results
20.7 | 12.5 | 5.57 | Oc1ccc(-c2nc(N3CCOCC3)c3ccccc3n2)cc1 | > 25 | 
18 | 18.9 | 4.93 | Cc1ccc(-c2nc(N3CCOCC3)c3ccccc3n2)cc1 |  | 
15.8 | 9.83 | 6.69 | FC(F)(F)c1ccc(-c2nc(N3CCOCC3)c3ccccc3n2)cc1 | > 25 | 
15.2 | 9.5 | 10.5 | CC(C)c1ccc(-c2nc(N3CCOCC3)c3ccccc3n2)cc1 |  | 
14.5 | 11.5 | > 25 | c1ccc2[nH]c(-c3nc(N4CCOCC4)c4ccccc4n3)cc2c1 |  | 
9.54 | 10.4 | 6.44 | CN(C)c1ccc(-c2nc(N3CCOCC3)c3ccccc3n2)cc1 | > 25 | Activity (SH-SY5Y [5]): 15.3%; Activity (SH-SY5Y [6]): 78.2%; Activity (SH-SY5Y [7]): 2.23%; Activity (SH-SY5Y [8]): 59%; Activity (SH-SY5Y [9]): 19%; Activity (SH-SY5Y [10]): 26.2%; viability at 10 µM (SH-SY5Y [11]): 0.55%
3.36 | 8.55 | 3.15 | COc1cc(-c2nc(N3CCOCC3)c3ccccc3n2)cc(OC)c1OC |  | Activity (SH-SY5Y [5]): 14.4%; Activity (SH-SY5Y [6]): 77.6%; Activity (SH-SY5Y [7]): 2.71%; Activity (SH-SY5Y [8]): 62.1%; Activity (SH-SY5Y [9]): 19.2%; Activity (SH-SY5Y [10]): 24.3%; viability at 10 µM (SH-SY5Y [11]): 0.42%
